Results from paper PMC7670640 (Pharmacology Research & Perspectives, 2020).

What was measured:
[1] = Multiple ascending dose part; assay type: in vivo, human; conditions: for AUC / Cmax / Tmax: human, plasma, oral, multiple‐dose; for AUC: AUC0‐24, geometric mean (%CVb); for Cmax: geometric mean (%CVb); for Tmax: median (range)
[2] = Lowest observed adverse effect level in dogs; assay type: in vivo
[3] = Single ascending dose part; assay type: in vivo, human
Method in brief: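 Healthy men in an interlocking two-cohort, four-period crossover. Each period was randomized 3:1 (6 active, 2 placebo); each participant received three ascending single oral doses and one placebo, each after a moderate-fat meal (~600 calories, ~30% fat). Two sentinel participants per period were dosed first, with a 24-h safety review before the rest. Monitoring covered AEs, vitals, ECGs, labs, physical exams, and GI/hepatobiliary abnormalities. AEs were MedDRA-coded and summarized descriptively.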

[4] = Part 1, across all drug doses in the 20 participants

C=C(C)[C@@H]1CC[C@]2(NCCN3CCS(=O)(=O)CC3)CC[C@]3(C)[C@H](CC[C@@H]4[C@@]5(C)CC=C(C6=CC[C@@](CF)(C(=O)O)CC6)C(C)(C)[C@@H]5CC[C@]43C)[C@@H]12 [GSK3640254]
AUC ([1]; 50 mg, Day 1, 50 mg, N = 6): 2860 ng·h/mL | Cmax ([1]; 50 mg, Day 1, 50 mg, N = 6): 215 ng/mL | Tmax ([1]; 50 mg, Day 1, 50 mg, N = 6): 3.8 h | AUC ([1]; 100 mg, Day 1, 100 mg, N = 6): 6800 ng·h/mL | Cmax ([1]; 100 mg, Day 1, 100 mg, N = 6): 536 ng/mL | Tmax ([1]; 100 mg, Day 1, 100 mg, N = 6): 4.3 h | AUC ([1]; 320 mg, Day 1, 320 mg, N = 7): 13500 ng·h/mL | Cmax ([1]; 320 mg, Day 1, 320 mg, N = 7): 1040 ng/mL | Tmax ([1]; 320 mg, Day 1, 320 mg, N = 7): 4 h | increase in exposure upon repeat dosing ([1]; in vivo): two‐ to three‐fold | dose‐proportionality of Cmax and AUC ([1]; multiple‐dose administration 50‐320 mg): trend toward less than dose‐proportional increases in exposure | time to steady state ([1]; repeat once‐daily dosing): ≤ 8 days | attainment of steady state (slope of trough concentration vs time close to zero) ([1]; trough concentrations from all participants): ≤ 8 days | maximum recommended starting dose [MRSD] based on lowest observed adverse effect level in dogs ([2]; calculated from dog level of 1 mg/kg): approximately 3.2 mg | lowest observed adverse effect level ([2]; dogs, absence of a NOAEL in dogs): 1 mg/kg | most common AEs: contact dermatitis, number of events [3, 4]: five | most common AEs: diarrhea, number of events [3, 4]: four | most common AEs: dizziness, number of events [3, 4]: four | most common AEs: headache, number of events [3, 4]: eight | most common AEs: nasopharyngitis, number of events [3, 4]: three | participants reporting GI AEs ([3]; Part 1, eleven GI AEs in six participants): 30% | adverse drug reactions, number ([3]; across both parts of the study (total includes placebo periods per Table 3)): 12 | trends in laboratory values or vital sign parameters ([3]; across doses in either part of the study): no clinically significant trends in laboratory values or vital sign parameters | deaths or serious AEs ([3]; single and multiple ascending doses): no deaths or serious AEs were reported | Adverse event: Any event ([3]; single dose 1 mg (N = 6)): 3 (50) n (%) | Adverse event: Contact dermatitis ([3]; single dose 1 mg (N = 6)): 1 (17) n (%) | Adverse event: Cough ([3]; single dose 1 mg (N = 6)): 0 n (%) | Adverse event: Diarrhea ([3]; single dose 1 mg (N = 6)): 0 n (%) | Adverse event: Dizziness ([3]; single dose 1 mg (N = 6)): 1 (17) n (%) | Adverse event: Gastrointestinal disorders ([3]; single dose 1 mg (N = 6)): 1 (17) n (%) | Adverse event: Headache ([3]; single dose 1 mg (N = 6)): 1 (17) n (%) | Adverse event: Increased transaminases ([3]; single dose 1 mg (N = 6)): 0 n (%) | Adverse event: Nasal obstruction ([3]; single dose 1 mg (N = 6)): 0 n (%) | Adverse event: Nasopharyngitis ([3]; single dose 1 mg (N = 6)): 0 n (%) | Adverse event: Nightmare ([3]; single dose 1 mg (N = 6)): 0 n (%) | Adverse event: Viral infection ([3]; single dose 1 mg (N = 6)): 0 n (%) | Adverse event: Vomiting ([3]; single dose 1 mg (N = 6)): 0 n (%) | Adverse event: Any event ([3]; single dose 3 mg (N = 6)): 2 (33) n (%) | Adverse event: Contact dermatitis ([3]; single dose 3 mg (N = 6)): 1 (17) n (%) | Adverse event: Cough ([3]; single dose 3 mg (N = 6)): 0 n (%) | Adverse event: Diarrhea ([3]; single dose 3 mg (N = 6)): 0 n (%) | Adverse event: Dizziness ([3]; single dose 3 mg (N = 6)): 1 (17) n (%) | Adverse event: Gastrointestinal disorders ([3]; single dose 3 mg (N = 6)): 0 n (%) | Adverse event: Headache ([3]; single dose 3 mg (N = 6)): 0 n (%) | Adverse event: Increased transaminases ([3]; single dose 3 mg (N = 6)): 0 n (%) | Adverse event: Nasal obstruction ([3]; single dose 3 mg (N = 6)): 0 n (%) | Adverse event: Nasopharyngitis ([3]; single dose 3 mg (N = 6)): 0 n (%) | Adverse event: Nightmare ([3]; single dose 3 mg (N = 6)): 1 (17) n (%) | Adverse event: Viral infection ([3]; single dose 3 mg (N = 6)): 0 n (%) | Adverse event: Vomiting ([3]; single dose 3 mg (N = 6)): 0 n (%) | Adverse event: Any event ([3]; single dose 10 mg (N = 6)): 4 (67) n (%) | Adverse event: Contact dermatitis ([3]; single dose 10 mg (N = 6)): 1 (17) n (%) | Adverse event: Cough ([3]; single dose 10 mg (N = 6)): 1 (17) n (%) | Adverse event: Diarrhea ([3]; single dose 10 mg (N = 6)): 1 (17) n (%) | Adverse event: Dizziness ([3]; single dose 10 mg (N = 6)): 1 (17) n (%) | Adverse event: Gastrointestinal disorders ([3]; single dose 10 mg (N = 6)): 1 (17) n (%) | Adverse event: Headache ([3]; single dose 10 mg (N = 6)): 1 (17) n (%) | Adverse event: Increased transaminases ([3]; single dose 10 mg (N = 6)): 0 n (%) | Adverse event: Nasal obstruction ([3]; single dose 10 mg (N = 6)): 1 (17) n (%) | Adverse event: Nasopharyngitis ([3]; single dose 10 mg (N = 6)): 1 (17) n (%) | Adverse event: Nightmare ([3]; single dose 10 mg (N = 6)): 0 n (%) | Adverse event: Viral infection ([3]; single dose 10 mg (N = 6)): 1 (17) n (%) | Adverse event: Vomiting ([3]; single dose 10 mg (N = 6)): 0 n (%) | Adverse event: Any event ([3]; single dose 30 mg (N = 6)): 3 (50) n (%) | Adverse event: Contact dermatitis ([3]; single dose 30 mg (N = 6)): 0 n (%) | Adverse event: Cough ([3]; single dose 30 mg (N = 6)): 0 n (%) | Adverse event: Diarrhea ([3]; single dose 30 mg (N = 6)): 1 (17) n (%) | Adverse event: Dizziness ([3]; single dose 30 mg (N = 6)): 0 n (%) | Adverse event: Gastrointestinal disorders ([3]; single dose 30 mg (N = 6)): 1 (17) n (%) | Adverse event: Headache ([3]; single dose 30 mg (N = 6)): 1 (17) n (%) | Adverse event: Increased transaminases ([3]; single dose 30 mg (N = 6)): 0 n (%) | Adverse event: Nasal obstruction ([3]; single dose 30 mg (N = 6)): 0 n (%) | Adverse event: Nasopharyngitis ([3]; single dose 30 mg (N = 6)): 0 n (%) | Adverse event: Nightmare ([3]; single dose 30 mg (N = 6)): 0 n (%) | Adverse event: Viral infection ([3]; single dose 30 mg (N = 6)): 0 n (%) | Adverse event: Vomiting ([3]; single dose 30 mg (N = 6)): 0 n (%) | Adverse event: Any event ([3]; single dose 100 mg (N = 6)): 3 (50) n (%) | Adverse event: Contact dermatitis ([3]; single dose 100 mg (N = 6)): 0 n (%) | Adverse event: Cough ([3]; single dose 100 mg (N = 6)): 1 (17) n (%) | Adverse event: Diarrhea ([3]; single dose 100 mg (N = 6)): 2 (33) n (%) | Adverse event: Dizziness ([3]; single dose 100 mg (N = 6)): 0 n (%) | Adverse event: Gastrointestinal disorders ([3]; single dose 100 mg (N = 6)): 2 (33) n (%) | Adverse event: Headache ([3]; single dose 100 mg (N = 6)): 2 (33) n (%) | Adverse event: Increased transaminases ([3]; single dose 100 mg (N = 6)): 0 n (%) | Adverse event: Nasal obstruction ([3]; single dose 100 mg (N = 6)): 0 n (%) | Adverse event: Nasopharyngitis ([3]; single dose 100 mg (N = 6)): 1 (17) n (%) | Adverse event: Nightmare ([3]; single dose 100 mg (N = 6)): 0 n (%) | Adverse event: Viral infection ([3]; single dose 100 mg (N = 6)): 1 (17) n (%) | Adverse event: Vomiting ([3]; single dose 100 mg (N = 6)): 2 (33) n (%) | Adverse event: Any event ([3]; single dose 200 mg (N = 6)): 4 (67) n (%) | Adverse event: Contact dermatitis ([3]; single dose 200 mg (N = 6)): 1 (17) n (%) | Adverse event: Cough ([3]; single dose 200 mg (N = 6)): 0 n (%) | Adverse event: Diarrhea ([3]; single dose 200 mg (N = 6)): 0 n (%) | Adverse event: Dizziness ([3]; single dose 200 mg (N = 6)): 0 n (%) | Adverse event: Gastrointestinal disorders ([3]; single dose 200 mg (N = 6)): 0 n (%) | Adverse event: Headache ([3]; single dose 200 mg (N = 6)): 1 (17) n (%) | Adverse event: Increased transaminases ([3]; single dose 200 mg (N = 6)): 1 (17) n (%) | Adverse event: Nasal obstruction ([3]; single dose 200 mg (N = 6)): 0 n (%) | Adverse event: Nasopharyngitis ([3]; single dose 200 mg (N = 6)): 0 n (%) | Adverse event: Nightmare ([3]; single dose 200 mg (N = 6)): 0 n (%) | Adverse event: Viral infection ([3]; single dose 200 mg (N = 6)): 0 n (%) | Adverse event: Vomiting ([3]; single dose 200 mg (N = 6)): 0 n (%) | Adverse event: Any event ([3]; single dose 400 mg (N = 6)): 4 (67) n (%) | Adverse event: Contact dermatitis ([3]; single dose 400 mg (N = 6)): 1 (17) n (%) | Adverse event: Cough ([3]; single dose 400 mg (N = 6)): 0 n (%) | Adverse event: Diarrhea ([3]; single dose 400 mg (N = 6)): 0 n (%) | Adverse event: Dizziness ([3]; single dose 400 mg (N = 6)): 0 n (%) | Adverse event: Gastrointestinal disorders ([3]; single dose 400 mg (N = 6)): 1 (17) n (%) | Adverse event: Headache ([3]; single dose 400 mg (N = 6)): 2 (33) n (%) | Adverse event: Increased transaminases ([3]; single dose 400 mg (N = 6)): 0 n (%) | Adverse event: Nasal obstruction ([3]; single dose 400 mg (N = 6)): 0 n (%) | Adverse event: Nasopharyngitis ([3]; single dose 400 mg (N = 6)): 1 (17) n (%) | Adverse event: Nightmare ([3]; single dose 400 mg (N = 6)): 0 n (%) | Adverse event: Viral infection ([3]; single dose 400 mg (N = 6)): 0 n (%) | Adverse event: Vomiting ([3]; single dose 400 mg (N = 6)): 0 n (%) | Adverse event: Any event ([3]; single dose 700 mg (N = 6)): 1 (17) n (%) | Adverse event: Contact dermatitis ([3]; single dose 700 mg (N = 6)): 0 n (%) | Adverse event: Cough ([3]; single dose 700 mg (N = 6)): 0 n (%) | Adverse event: Diarrhea ([3]; single dose 700 mg (N = 6)): 0 n (%) | Adverse event: Dizziness ([3]; single dose 700 mg (N = 6)): 1 (17) n (%) | Adverse event: Gastrointestinal disorders ([3]; single dose 700 mg (N = 6)): 0 n (%) | Adverse event: Headache ([3]; single dose 700 mg (N = 6)): 0 n (%) | Adverse event: Increased transaminases ([3]; single dose 700 mg (N = 6)): 0 n (%) | Adverse event: Nasal obstruction ([3]; single dose 700 mg (N = 6)): 0 n (%) | Adverse event: Nasopharyngitis ([3]; single dose 700 mg (N = 6)): 0 n (%) | Adverse event: Nightmare ([3]; single dose 700 mg (N = 6)): 0 n (%) | Adverse event: Viral infection ([3]; single dose 700 mg (N = 6)): 0 n (%) | Adverse event: Vomiting ([3]; single dose 700 mg (N = 6)): 0 n (%)
